According to BindingDB's records for doi:10.1016/j.bmcl.2012.01.074 (Spanish National Cancer Research Centre (Cnio), 2012):

biological target: Phosphatidylinositol 3-kinase regulatory subunit alpha/4,5-bisphosphate 3-kinase catalytic subunit alpha isoform (Homo sapiens, UniProt P27986+P42336); assay: Inhibition of PI3K p110alpha/p85alpha
Method in brief: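 Biochemical kinase assay following the kit manufacturer's protocol with a modified kinase buffer (50 mM HEPES pH 7.5, 3 mM MgCl2, 100 mM NaCl, 1 mM EGTA, 0.04% CHAPS, 2 mM TCEP, 0.01 mg/ml BGG); 10 nM enzyme; ATP 50 µM; values are averages of two independent experiments, each in duplicate.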

Chain of Phosphatidylinositol 3-kinase regulatory subunit alpha/4,5-bisphosphate 3-kinase catalytic subunit alpha isoform (P27986 whole entry, canonical isoform): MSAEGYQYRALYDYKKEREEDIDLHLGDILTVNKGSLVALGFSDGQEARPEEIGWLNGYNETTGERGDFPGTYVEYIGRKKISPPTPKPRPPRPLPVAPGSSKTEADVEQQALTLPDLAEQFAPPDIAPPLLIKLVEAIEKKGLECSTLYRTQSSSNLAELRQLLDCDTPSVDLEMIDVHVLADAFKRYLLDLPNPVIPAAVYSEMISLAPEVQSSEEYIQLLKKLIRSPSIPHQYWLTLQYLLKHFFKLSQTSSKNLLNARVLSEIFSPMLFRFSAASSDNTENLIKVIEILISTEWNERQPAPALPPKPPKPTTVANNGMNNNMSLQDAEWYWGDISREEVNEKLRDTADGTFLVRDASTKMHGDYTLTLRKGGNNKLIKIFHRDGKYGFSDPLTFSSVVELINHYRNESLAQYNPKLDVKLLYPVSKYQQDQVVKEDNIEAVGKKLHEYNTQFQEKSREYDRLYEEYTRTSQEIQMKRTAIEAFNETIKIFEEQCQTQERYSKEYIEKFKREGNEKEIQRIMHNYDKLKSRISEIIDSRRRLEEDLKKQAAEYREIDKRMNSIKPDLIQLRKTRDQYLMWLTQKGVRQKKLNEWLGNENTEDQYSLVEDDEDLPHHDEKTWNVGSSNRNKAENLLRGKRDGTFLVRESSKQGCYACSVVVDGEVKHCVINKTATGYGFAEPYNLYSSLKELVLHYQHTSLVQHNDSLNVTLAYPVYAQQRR
Chain of Phosphatidylinositol 3-kinase regulatory subunit alpha/4,5-bisphosphate 3-kinase catalytic subunit alpha isoform (P42336 whole entry, canonical isoform): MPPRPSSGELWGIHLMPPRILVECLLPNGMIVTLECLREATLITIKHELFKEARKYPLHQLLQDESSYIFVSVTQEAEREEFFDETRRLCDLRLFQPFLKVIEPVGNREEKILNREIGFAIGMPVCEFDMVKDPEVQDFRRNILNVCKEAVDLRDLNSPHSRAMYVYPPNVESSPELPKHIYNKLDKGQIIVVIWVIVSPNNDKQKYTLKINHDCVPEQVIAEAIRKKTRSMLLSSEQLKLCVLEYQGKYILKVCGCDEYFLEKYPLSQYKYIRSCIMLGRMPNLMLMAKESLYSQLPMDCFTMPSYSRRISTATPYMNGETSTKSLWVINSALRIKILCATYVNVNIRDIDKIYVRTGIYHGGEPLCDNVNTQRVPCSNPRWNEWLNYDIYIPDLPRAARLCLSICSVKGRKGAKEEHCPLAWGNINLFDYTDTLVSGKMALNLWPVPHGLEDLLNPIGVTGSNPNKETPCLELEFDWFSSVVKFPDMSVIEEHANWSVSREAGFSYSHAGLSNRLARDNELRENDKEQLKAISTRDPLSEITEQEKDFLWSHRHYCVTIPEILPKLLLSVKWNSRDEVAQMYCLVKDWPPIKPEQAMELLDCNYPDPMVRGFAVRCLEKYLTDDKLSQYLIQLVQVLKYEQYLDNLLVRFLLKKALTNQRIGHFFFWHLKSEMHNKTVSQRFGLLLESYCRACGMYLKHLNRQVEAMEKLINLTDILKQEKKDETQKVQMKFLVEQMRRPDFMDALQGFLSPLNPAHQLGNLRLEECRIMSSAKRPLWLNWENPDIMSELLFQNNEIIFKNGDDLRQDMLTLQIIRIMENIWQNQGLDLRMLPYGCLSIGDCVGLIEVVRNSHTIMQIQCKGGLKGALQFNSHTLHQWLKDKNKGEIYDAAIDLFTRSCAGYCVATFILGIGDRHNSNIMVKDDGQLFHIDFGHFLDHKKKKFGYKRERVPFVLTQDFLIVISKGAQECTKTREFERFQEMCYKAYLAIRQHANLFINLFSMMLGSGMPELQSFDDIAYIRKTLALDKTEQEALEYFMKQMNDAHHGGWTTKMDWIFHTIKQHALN

Row | Compound | IC50 [nM]
1 | CNC(=O)c1cn2cc(-c3cccc4[nH]ncc34)nc(N3CCOCC3)c2n1 | 110
2 | Cc1cn2cc(-c3cccc(O)c3)nc(N3CCOCC3)c2n1 | 96
3 | Oc1cccc(-c2cn3cc(C4CC4)nc3c(N3CCOCC3)n2)c1 | 340
4 | Oc1cccc(-c2cn3cc(C(F)(F)F)nc3c(N3CCOCC3)n2)c1 | 108
5 | OCc1cn2cc(-c3cccc(O)c3)nc(N3CCOCC3)c2n1 | 639
6 | Oc1cccc(-c2cn3cc(CN4CCOCC4)nc3c(N3CCOCC3)n2)c1 | 444
7 | O=C1CN(Cc2cn3cc(-c4cccc(O)c4)nc(N4CCOCC4)c3n2)CCN1 | 540

The remaining lines, values ahead:

Row | IC50 [nM] | Compound
8 | 92 | CCNC(=O)c1cn2cc(-c3cccc4[nH]ncc34)nc(N3CCOCC3)c2n1
9 | 38 | O=C(NCCN1CCOCC1)c1cn2cc(-c3cccc4[nH]ncc34)nc(N3CCOCC3)c2n1
10 | 451 | CC(=O)N1CCN(Cc2cn3cc(-c4cccc(O)c4)nc(N4CCOCC4)c3n2)CC1
